Results on one compound are retold here after ChEMBL document CHEMBL1152368, “Synthesis, structure-activity relationships, and biological profiles of a dihydrobenzoxathiin class of histamine H(3) receptor inverse agonists” (Bioorg Med Chem Lett, 2009).

Test [1] deals with Histamine H4 receptor (Homo sapiens, UniProt Q9H3N8). In words: Inhibition of human histamine H4 receptor.
Test [2] has as its target Histamine H1 receptor (Homo sapiens, UniProt P35367). Put plainly: Inhibition of human histamine H1 receptor.
The target in test [3] is Histamine H3 receptor (Mus musculus, UniProt P58406). Put plainly: Displacement of [3H]R-alpha-methylhistamine from mouse histamine H3 receptor by cell-based assay. Summed up:
(§1)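 Radioligand binding with [³H]R-α-methylhistamine on membranes of CHO or HEK293 cells expressing human, rat or mouse H₃ receptor.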
On the technique in general: Loss of bound radioactivity is the signal in a displacement assay; it reports binding, not function.

For test [4], the target named is Histamine H3 receptor (Rattus norvegicus, UniProt Q9QYN8). Put plainly: Displacement of [3H]R-alpha-methylhistamine from rat histamine H3 receptor by cell-based assay. Summed up: as §1
Test [5] has as its target Histamine H2 receptor (Homo sapiens, UniProt P25021). In words: Inhibition of human histamine H2 receptor.

Chain of Histamine H3 receptor (Mus musculus, UniProt P58406) (P58406 whole entry): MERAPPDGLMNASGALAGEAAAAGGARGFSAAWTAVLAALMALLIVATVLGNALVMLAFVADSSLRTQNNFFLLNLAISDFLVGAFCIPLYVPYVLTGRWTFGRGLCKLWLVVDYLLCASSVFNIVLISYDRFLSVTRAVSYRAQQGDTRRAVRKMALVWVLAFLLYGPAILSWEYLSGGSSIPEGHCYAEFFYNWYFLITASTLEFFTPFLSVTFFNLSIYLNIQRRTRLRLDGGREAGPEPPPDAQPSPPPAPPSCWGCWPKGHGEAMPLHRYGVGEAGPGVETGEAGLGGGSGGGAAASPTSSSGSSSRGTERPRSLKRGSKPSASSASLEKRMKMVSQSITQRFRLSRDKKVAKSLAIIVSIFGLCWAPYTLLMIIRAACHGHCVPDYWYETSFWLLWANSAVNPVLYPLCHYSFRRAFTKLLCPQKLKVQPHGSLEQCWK
Chain of Histamine H4 receptor (Q9H3N8 whole entry): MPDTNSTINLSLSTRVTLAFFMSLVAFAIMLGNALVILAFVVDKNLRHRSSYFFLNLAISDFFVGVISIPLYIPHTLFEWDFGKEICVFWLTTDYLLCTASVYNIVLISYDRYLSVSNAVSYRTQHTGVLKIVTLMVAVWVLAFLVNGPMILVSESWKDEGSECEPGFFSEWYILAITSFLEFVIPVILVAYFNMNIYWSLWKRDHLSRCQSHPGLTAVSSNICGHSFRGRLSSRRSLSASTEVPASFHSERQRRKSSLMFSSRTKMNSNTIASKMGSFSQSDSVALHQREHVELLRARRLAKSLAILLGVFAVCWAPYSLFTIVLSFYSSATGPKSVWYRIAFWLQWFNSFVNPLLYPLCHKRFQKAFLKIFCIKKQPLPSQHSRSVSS
Chain of Histamine H3 receptor (Rattus norvegicus, UniProt Q9QYN8) (Q9QYN8 whole entry): as the sequence (P58406 whole entry) above, with A15T, T286A, G290A, H387R, V389I counted along it
Chain of Histamine H1 receptor (P35367 whole entry): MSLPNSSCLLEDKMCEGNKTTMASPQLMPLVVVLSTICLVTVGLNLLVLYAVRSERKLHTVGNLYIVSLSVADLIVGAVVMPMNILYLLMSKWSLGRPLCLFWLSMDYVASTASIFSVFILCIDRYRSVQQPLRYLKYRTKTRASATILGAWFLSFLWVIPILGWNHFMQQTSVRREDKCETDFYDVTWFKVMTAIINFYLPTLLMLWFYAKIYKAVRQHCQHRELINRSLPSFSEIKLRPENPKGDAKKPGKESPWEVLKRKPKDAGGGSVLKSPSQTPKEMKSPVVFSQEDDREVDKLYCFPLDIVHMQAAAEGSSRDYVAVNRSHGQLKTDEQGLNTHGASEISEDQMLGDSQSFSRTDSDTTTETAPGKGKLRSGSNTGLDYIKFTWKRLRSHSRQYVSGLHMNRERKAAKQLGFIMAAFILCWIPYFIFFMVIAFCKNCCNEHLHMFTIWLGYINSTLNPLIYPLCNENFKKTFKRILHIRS
Chain of Histamine H2 receptor (P25021 whole entry): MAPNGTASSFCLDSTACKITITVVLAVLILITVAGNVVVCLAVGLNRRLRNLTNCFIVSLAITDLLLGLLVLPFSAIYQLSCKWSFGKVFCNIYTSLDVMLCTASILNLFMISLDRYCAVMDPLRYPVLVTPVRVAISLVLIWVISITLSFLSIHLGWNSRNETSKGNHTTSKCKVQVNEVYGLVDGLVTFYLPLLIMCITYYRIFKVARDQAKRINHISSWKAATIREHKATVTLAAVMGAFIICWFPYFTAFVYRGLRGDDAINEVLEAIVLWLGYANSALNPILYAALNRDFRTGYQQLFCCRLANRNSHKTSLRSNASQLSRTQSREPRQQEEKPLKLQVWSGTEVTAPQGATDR

In the case of `COc1cccc2c1O[C@@H](c1ccc(OCCCN3CCCC3)cc1)[C@H](C)S2(=O)=O`, the IC50 in test [1], in test [2] and in test [5] was above 10000 nM in each case. Moreover, the Ki in test [3] turned out to be 5.9 nM; in test [4] it was 2.8 nM.

As usually defined, the IC50 is the concentration at which inhibition is half-maximal. The term Ki denotes the equilibrium dissociation constant of an inhibitor or competing ligand from its target. Higher therefore signals lower affinity.
